Activity calls are given as the source filed them. The calls are words filed in the database; no cut-off is given here.
Tests used:
[1] = target: Amyloid-beta precursor protein (Homo sapiens) (UniProt P05067); experiment: Inhibition of amyloid beta (1 to 42) (unknown origin) fibril formation assessed as extension of aggregation half life at compound/protein ratio of 0.1/1 after 42 hrs by ThT fluorescence assay relative to control
Summary of the method: (§1)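 Aβ1-42 (1 mM in 1% ammonia, diluted in buffer) added to a final 10 μM into 40 μM ThT in 10 mM Tris-HCl, 100 mM NaCl pH 7.4, with compound at 100, 50, 10 or 1 μM (0.5% DMSO), at room temperature. Ex/em 440/485 nm read for 42 h, in duplicate or triplicate, 2–4 runs. t1/2 and plateau F expressed relative to Aβ alone.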

[2] = target: Amyloid-beta precursor protein (Homo sapiens) (UniProt P05067); experiment: Inhibition of amyloid beta (1 to 42) (unknown origin) fibril formation assessed as decrease in fluorescence plateau at compound/protein ratio of 0.1/1 after 42 hrs by ThT fluorescence assay relative to control; conditions: concentration not given here; summary of the method: as §1
SH-SY5Y [3] = experiment: Neuroprotective activity against amyloid beta (1 to 42)-induced toxicity in human SH-SY5Y cells assessed as cell viability at 0.25 to 5 uM after 24 hrs by MTS assay; assay type: functional, cell-based
Summary of the method: (§2)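 Aβ1-42 at 50 μM in sterile PBS pre-incubated 24 h at room temperature with 1, 5, 10 or 50 μM compound, then diluted 1:10 (5 μM Aβ final) onto SH-SY5Y cells. Cells seeded at 20 000/well in low-serum Optimem, 37 °C, 5% CO2, 24 h. Exposure a further 24 h in quadruplicate. MTS viability or LDH release read; assays repeated twice.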

[4] = target: Amyloid-beta precursor protein (Homo sapiens) (UniProt P05067); experiment: Inhibition of amyloid beta (1 to 42) (unknown origin) fibril formation assessed as decrease in fluorescence plateau at compound/protein ratio of 1/1 after 42 hrs by ThT fluorescence assay relative to control; summary of the method: as §1
[5] = target: Amyloid-beta precursor protein (Homo sapiens) (UniProt P05067); experiment: Inhibition of amyloid beta (1 to 42) (unknown origin) fibril formation assessed as extension of aggregation half life at compound/protein ratio of 1/1 after 42 hrs by ThT fluorescence assay relative to control; set-up: Activity: scale not given: the % may be the effect or the level left; summary of the method: as §1
SH-SY5Y [6] = experiment: Neuroprotective activity against amyloid beta (1 to 42)-induced toxicity in human SH-SY5Y cells assessed as reduction of cell death at 0.1 equiv after 24 hrs by MTS assay; assay type: functional; set-up: scale not given: the % may be the effect or the level left
Summary of the method: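 SH-SY5Y cells seeded at 20 000/well in low-serum Optimem, 24 h at 37°C, 5% CO2. Aβ1-42 at 50 μM in sterile PBS pre-incubated 24 h at room temperature with 1, 5, 10 or 50 μM inhibitor, or without inhibitor. The mix was diluted 1:10 into Optimem (5 μM Aβ final) and added to cells in quadruplicate. After a further 24 h, viability was read by MTS. Assay run twice.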

[7] = target: Amyloid-beta precursor protein (Homo sapiens) (UniProt P05067); experiment: Inhibition of amyloid beta (1 to 42) (unknown origin) aggregation assessed as appearance of glubular aggregation at compound/protein ratio of 1/1 after 42 hrs by transmission electron microscopy
Summary of the method: (§3)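 Samples prepared as for ThT: Aβ1-42 at 10 μM in 10 mM Tris-HCl, 100 mM NaCl pH 7.4, with or without compound at 10 or 100 μM. After 42 h, adsorbed 2 min onto carbon grids and negatively stained 45 s with 2% uranyl acetate. Imaged by TEM at 80 kV.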

Plasma = experiment: Metabolic stability in 10% human plasma assessed as drug degradation at 1 uM after 24 hrs by HPLC analysis; assay type: ADME, cell-free
Summary of the method: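 Compounds taken from 40 μM DMSO stock to 1 μM in 10% human plasma/90% sterile PBS, held 24 h at 37 °C. Analysed by C18 HPLC with a 0–80% gradient (A: 0.1% TFA in water; B: 0.05% TFA in acetonitrile).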

SH-SY5Y [8] = experiment: Neuroprotective activity against amyloid beta (1 to 42)-induced membrane damage in human SH-SY5Y cells at 0.1 to 5 uM after 24 hrs by LDH assay; assay type: functional, cell-based; summary of the method: as §2
[9] = target: Amyloid-beta precursor protein (Homo sapiens) (UniProt P05067); experiment: Inhibition of amyloid beta (1 to 42) (unknown origin) fibril formation assessed as extension of aggregation half life at compound/protein ratio of 10/1 after 42 hrs by ThT fluorescence assay relative to control; set-up: Activity: scale not given: the % may be the effect or the level left; summary of the method: as §1
[10] = target: T1, Islet amyloid polypeptide (Homo sapiens) (UniProt P10997); experiment: Inhibition of human IAPP fibril formation assessed as increase of aggregation half life at compound/protein ratio of 10/1 by ThT fluorescence assay
T1 sequence (whole entry): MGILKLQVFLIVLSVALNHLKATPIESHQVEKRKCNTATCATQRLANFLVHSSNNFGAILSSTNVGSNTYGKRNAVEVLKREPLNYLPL

[11] = target: Amyloid-beta precursor protein (Homo sapiens) (UniProt P05067); experiment: Inhibition of amyloid beta (1 to 42) (unknown origin) fibril formation assessed as decrease in fluorescence plateau at compound/protein ratio of 10/1 after 42 hrs by ThT fluorescence assay relative to control; conditions: concentration not given here; summary of the method: as §1
[12] = target: T1, Islet amyloid polypeptide (Homo sapiens); experiment: Inhibition of human IAPP fibril formation assessed as decrease in final fluorescence intensity at compound/protein ratio of 10/1 by ThT fluorescence assay
[13] = target: Amyloid-beta precursor protein (Homo sapiens) (UniProt P05067); experiment: Binding affinity to amyloid beta (1 to 42) (unknown origin) by SPR analysis
Summary of the method: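 Aβ1-42 (0.05 μM in 10 mM sodium acetate pH 4.6) amine-coupled to an EDC/NHS-activated gold chip, then rinsed with 0.1% NH4OH to leave mainly monomer. Analytes in 150 mM PBS with 2% DMSO were injected at 12.5–200 μM for 1 min at 80 μL/min. DMSO solvent correction applied and the ethanolamine-blocked blank channel subtracted. Regeneration with 0.1% NH4OH.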

[14] = target: Amyloid-beta precursor protein (Homo sapiens) (UniProt P05067); experiment: Inhibition of amyloid beta (1 to 42) (unknown origin) fibril formation at compound/protein ratio of 10/1, 1/1, 0.1/1 […] by ThT fluorescence assay
[15] = target: Amyloid-beta precursor protein (Homo sapiens) (UniProt P05067); experiment: Inhibition of amyloid beta (1 to 42) (unknown origin) aggregation assessed as appearance of less dense fiber at compound/protein ratio of 1/1 after 42 hrs by uranyl acetate staining-based transmission electron microscopy; summary of the method: as §3
[16] = target: Amyloid-beta precursor protein (Homo sapiens) (UniProt P05067); experiment: Inhibition of amyloid beta (1 to 42) (unknown origin) aggregation assessed as scattered, short and scarce fiber formation at compound/protein ratio of 10/1 after 42 hrs by uranyl acetate staining-based transmission electron microscopy; summary of the method: as §3
[17] = target: Amyloid-beta precursor protein (Homo sapiens) (UniProt P05067); experiment: Inhibition of amyloid beta (1 to 42) (unknown origin) fibril formation after 42 hrs by ThT fluorescence assay; summary of the method: as §1
[18] = target: Amyloid-beta precursor protein (Homo sapiens) (UniProt P05067); experiment: Inhibition of amyloid beta (1 to 42) (unknown origin) aggregation after 42 hrs by uranyl acetate staining-based transmission electron microscopy; summary of the method: as §3

Amyloid-beta precursor protein (Homo sapiens), sequence (P05067 whole entry): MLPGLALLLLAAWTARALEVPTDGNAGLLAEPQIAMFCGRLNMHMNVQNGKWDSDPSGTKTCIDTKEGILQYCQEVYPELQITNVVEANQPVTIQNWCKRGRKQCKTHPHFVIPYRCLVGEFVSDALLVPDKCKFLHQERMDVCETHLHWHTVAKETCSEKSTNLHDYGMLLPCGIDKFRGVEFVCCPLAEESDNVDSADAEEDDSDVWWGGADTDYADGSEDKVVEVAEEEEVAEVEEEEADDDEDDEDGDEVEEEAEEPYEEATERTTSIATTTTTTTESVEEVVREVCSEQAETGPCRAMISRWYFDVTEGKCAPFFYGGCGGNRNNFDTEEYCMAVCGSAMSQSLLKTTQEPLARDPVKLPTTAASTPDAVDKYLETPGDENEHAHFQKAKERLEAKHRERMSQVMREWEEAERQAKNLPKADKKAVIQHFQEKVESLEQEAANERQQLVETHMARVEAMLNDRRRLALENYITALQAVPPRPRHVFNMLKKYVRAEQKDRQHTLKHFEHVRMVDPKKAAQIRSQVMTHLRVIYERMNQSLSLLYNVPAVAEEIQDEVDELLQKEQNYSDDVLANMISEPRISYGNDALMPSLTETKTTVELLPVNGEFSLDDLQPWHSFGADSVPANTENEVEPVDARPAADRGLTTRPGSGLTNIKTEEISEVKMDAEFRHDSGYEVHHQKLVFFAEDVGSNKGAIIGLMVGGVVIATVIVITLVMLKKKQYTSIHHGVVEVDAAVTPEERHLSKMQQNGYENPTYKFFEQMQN

What does the source list for `COc1ccc(NC(C)=O)cc1C(=O)NNC(=O)[C@H](CCCCN)NC(=O)CCOC[C@H]1OC(OCCCNC(=O)[C@@H](NC(=O)[C@H](C)N)C(C)C)[C@H](O)[C@@H](O)[C@@H]1O` (mixture of isomers)?
inhibition [1]: inactive; inhibition [2]: 23%; Activity (SH-SY5Y [3]): Active; inhibition ([4]; concentration not given here): 29%; Activity [5]: 148%; Activity (SH-SY5Y [6]): 75%; inhibition [7]: Active; Stability (Plasma): Stable; Activity (SH-SY5Y [8]): Active; inhibition [9]: Active; inhibition [10]: inactive; inhibition [11]: 87%; inhibition [12]: inactive; Activity [13]: Dose-dependent effect; inhibition [14]: Active; inhibition [15]: Active; inhibition [16]: Active

With `COc1ccc(NC(C)=O)cc1C(=O)NNC(=O)[C@@H](NC(=O)CCOC[C@H]1OC(OCCCNC(=O)[C@@H](NC(=O)[C@H](C)N)C(C)C)[C@H](O)[C@@H](O)[C@@H]1O)C(C)C` (mixture of isomers) as the compound, how does the inhibition [4] read?
Its inhibition is “inactive”.

And the Activity [5]?
The Activity was 155%.

And the Activity [9]?
Its Activity is 325%.

And the inhibition [11]?
Its inhibition is 31%.

Which results are given for `COc1ccc(NC(C)=O)cc1C(=O)NNC(=O)[C@@H](NC(=O)CCOC[C@H]1OC(OCCCNC(=O)[C@@H](NC(=O)[C@H](C)N)C(C)C)[C@H](OCc2ccccc2)[C@@H](OCc2ccccc2)[C@@H]1OCc1ccccc1)C(C)C` (mixture of isomers)?
inhibition [17]: inactive; inhibition [18]: inactive

Which results are given for `COc1ccc(NC(C)=O)cc1C(=O)NNC(=O)[C@H](CCCCNC(=O)OCc1ccccc1)NC(=O)CCOC[C@H]1OC(OCCCNC(=O)[C@@H](NC(=O)[C@H](C)N)C(C)C)[C@H](OCc2ccccc2)[C@@H](OCc2ccccc2)[C@@H]1OCc1ccccc1` (mixture of isomers)?
inhibition [17]: inactive; inhibition [18]: inactive

For `COc1ccc(NC(C)=O)cc1C(=O)NNC(=O)[C@H](CCCCNC(=O)OCc1ccccc1)NC(=O)CCOC[C@H]1OC(OCCCNC(=O)[C@@H](NC(=O)[C@H](C)NC(=O)OC(C)(C)C)C(C)C)[C@H](OCc2ccccc2)[C@@H](OCc2ccccc2)[C@@H]1OCc1ccccc1` (mixture of isomers), which inhibition [17] is on record?
Its inhibition is “inactive”.

And the inhibition [18]?
The inhibition was “inactive”.

Reference: ChEMBL document CHEMBL3792330, “Designed Glycopeptidomimetics Disrupt Protein-Protein Interactions Mediating Amyloid β-Peptide Aggregation and Restore Neuroblastoma Cell Viability” (J Med Chem, 2016)
